Experimental data reported in ChEMBL document CHEMBL4513216, “Probing the Open Global Health Chemical Diversity Library for Multistage-Active Starting Points for Next-Generation Antimalarials” (ACS Infect Dis, 2020).

Test: Toxicity liver stage against HepG2, at 10uM
Type: cell-based
Parameters: test concentration 10 uM, cell line HepG2-A16-CD81EGFP
Conditions: human, HepG2-A16-CD81EGFP cells; read-out: INHIBITION
In short: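 Uninfected HepG2-A16-CD81EGFP cells, 3 × 10^3 per well, 1536-well, plated on prespotted compound at 10 μM final, parasite-free screening media added to match infected plates; puromycin 10 μM positive, DMSO 0.5% negative; run in parallel with 48 h PbLuc assay at 37 °C, 5% CO2; viability by CellTiter-Glo luminescence, normalized to controls.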

| SMILES | cytotoxicity at 10 µM [%] |
| --- | --- |
| COc1ccccc1CNC(=O)CS(=O)(=O)Cc1ccccc1 | 3.26 |
| CCCn1cnc2c1CN(C(=O)c1ccc(F)cc1)[C@H](C(=O)OC)C2 | 4.94 |
| CCN(CC)C1(Cc2cc(-c3cccc(O)c3)on2)COC1 | 7.71 |
| F[C@@H]1CN(CC2CCCCC2)C[C@@H]1OCc1nc2ccccc2o1 | 1.9 |
| O=C(Cc1ccc(F)cc1)NCC(O)(c1cccs1)C1CC1 (stereo unspecified) | -39.3 |
| COc1cc(C(=O)NCCc2ccc(OC)c(OC)c2)on1 | 1.84 |
| COC1(CNC(=O)c2ccc(F)c(F)c2)CCSC1 (stereo unspecified) | -2.11 |
| O=C(c1ccoc1)N1CCC2(CC1)C(=O)N(CC1CC1)c1ccccc12 | 10.7 |
| O=C1CC2(CCCCN2C(=O)c2ccccc2)CN1CC1CC1 (stereo unspecified) | 3.85 |
| O=C(c1cscn1)N1CCC2(CCN(S(=O)(=O)c3ccccc3)C2)C1 (stereo unspecified) | 11 |
| O=C([C@@H]1CCO[C@@H]2CCN(Cc3ccco3)C[C@H]21)N1CCCCO1 | 9.76 |
| Cc1n[nH]/c(=N\C(=O)c2c3c(nc4onc(C)c24)CCC3)s1 | -1.88 |
| CC(C)(C)c1cc(C(=O)N2CCC(c3cnccn3)CC2)[nH]n1 | 0.775 |
| CC(OCC1CC1)C(=O)Nc1ccn(Cc2ccccc2)n1 (stereo unspecified) | 11.9 |
| O=S(=O)(N1CCCCC1)N1CCCN(CC2CCCO2)CC1 (stereo unspecified) | -3.94 |
| CN(Cc1ccccc1F)C(=O)COC(=O)c1cc(Cl)c[nH]1 | 12.4 |
| CCN(CC(C)O)C(=O)Nc1cnn(CCOC)c1 (stereo unspecified) | -11.6 |
| O=C1CSCN1Cc1nc(-c2ccc(N3CCCCC3)cc2)no1 | -6.79 |
| CSCCC(NC(N)=O)C(=O)NCc1cnn(-c2ccccc2)c1 (stereo unspecified) | 5.79 |
| Cn1cc(C2CCCN2C(=O)CS(=O)(=O)C2CCCC2)cn1 (stereo unspecified) | -4.8 |
| CCc1nnc2n1CCN(C(=O)CCOc1ccc(C)cc1C)C2 | 2.93 |

| SMILES | cytotoxicity at 10 µM [%] |
| --- | --- |
| COCc1nccc(C2CCCN(Cc3ccc(SC)cc3)C2)n1 (stereo unspecified) | 23.4 |
| Cc1cccc(N(C)S(=O)(=O)c2cc(C(=O)O)cs2)c1C | -0.731 |
| Cc1nn(C)c(C)c1OCC(=O)NCC(O)c1ccsc1 (stereo unspecified) | 2.27 |
| O=C(CCCNCc1ccc(Cl)c2cccnc12)NC1CC1 | -4.76 |
| Cc1cc(=O)n2ncnc2n1CC(O)c1cc(Cl)ccc1Cl (stereo unspecified) | 3.19 |
| CCN(CC)c1ccc(NS(=O)(=O)c2cnn(C(C)C)c2)cn1 | 5.02 |
| Cc1cc(C)n(CC2CN(CCc3ccncc3)CCO2)n1 (stereo unspecified) | 0.347 |
| Cc1ccc(C(=O)NCC(O)c2cnn(C)c2)c(Br)c1 (stereo unspecified) | -6.53 |
| CCCOC1CCCN(C(=O)c2[nH]nc(C)c2Br)C1 (stereo unspecified) | 0.595 |
| Cc1cc(CN(Cc2ccccc2)C(C)CN2CCOCC2)no1 (stereo unspecified) | 4.69 |
| CNC(=O)NC(=O)CCSc1ccccc1C | 4.11 |
| CCc1noc(CCCC(=O)Nc2cc(C(F)(F)F)c[nH]c2=O)n1 | -4.84 |
| O=C(Nc1cccnc1-n1cccn1)N1CCCC(N2CCCC2)C1 (stereo unspecified) | 8.53 |
| Cn1cc(NC(=O)c2ccccn2)cc(Br)c1=O | -12.8 |
| CCc1nnc2n1CCN(C(=O)c1csc(-c3cnn(C)c3)n1)C2 | 6.41 |
| COc1ncnc2c1CCN(CC1CCOC1)CC2 (stereo unspecified) | -68.9 |
| CN(C)C(C(=O)N1CCN(CCn2cccc2)CC1)c1ccc(F)cc1 (stereo unspecified) | -14.9 |
| CCCN1CCCn2nc(CNS(=O)(=O)c3cccc(F)c3)cc2C1 | -13.1 |
| COc1cccc2ccc(CN3CCN(c4cccnc4)CC3)nc12 | -8.66 |
| Cn1ccnc1CN(CCO)Cc1ccc(C(F)(F)F)cc1 | -17.3 |
| CCCn1cc(-c2cc(C(=O)N(C)C)c3ccc(OC)cc3n2)cn1 | 6.22 |

| SMILES | cytotoxicity at 10 µM [%] |
| --- | --- |
| COCCN1CCC(CN(CC2CCCO2)C(=O)C2CCOCC2)CC1 (stereo unspecified) | -0.401 |
| O=S(=O)(c1c(Cl)nc2sccn12)N1CCCC2(CCNC2)C1 (stereo unspecified) | 8.64 |
| c1cc(CN2CCC(c3nnc4n3CCCCC4)CC2)c2c(c1)OCO2 | -3.14 |
| CC(C)c1nnc(NCc2cc3n(n2)CCNC3)s1 | -2.11 |
| Cc1nc(C2CCNCC2)cc(N2CCCC(C(=O)NCCCO)C2)n1 (stereo unspecified) | -124 |
| Cc1nc2cc(C(=O)N3C[C@@H](C(=O)O)[C@H](C4CC4)C3)ccc2[nH]1 | -12.1 |
| Nc1ccc(C(=O)N2CCC(Oc3cccc(C(F)(F)F)c3)CC2)cn1 | 5.3 |
| COCCC1CCCCN1C(=O)c1coc(COc2ccccc2F)n1 (stereo unspecified) | 3.97 |
| CN1CCCC2(CCN(S(=O)(=O)c3c(Cl)nc4sccn34)C2)C1=O (stereo unspecified) | 12.4 |
| COc1nc2c(cc1C(=O)NCCCc1csc(N)n1)CCC2 | 3.63 |
| CCc1nc(C)sc1CN1CC[C@@](O)(C2CC2)[C@H](C)C1 | -10.3 |
| CCc1nc(C2CCCN2C(=O)c2cnns2)no1 (stereo unspecified) | 1.04 |
| O=C(Cc1ccc(F)cc1)N1CCN(CC(O)c2ccccc2)CC1 (stereo unspecified) | -11.2 |
| Cc1nc(C2CCCN(C(=O)CCn3ccccc3=O)C2)no1 (stereo unspecified) | -9.35 |
| COc1c(C)cnc(CN2CCOC(Cn3cc(C)cn3)C2)c1C (stereo unspecified) | -14.7 |
| COc1cc(C(=O)Nc2nc(C)no2)ccc1OC1CCCC1 | -2.12 |
| COc1cccc(-n2c(C)cc(C(=O)NC(C)(C)C(N)=O)c2C)c1 | -2 |
| Brc1ccccc1-c1nnc(CNCCn2cccn2)o1 | -24.5 |
| Cc1nc(CN2CCCN(Cc3nccn3C(C)C)CC2)no1 | -1.91 |
| CC(=O)NCCNC(=O)CN1CCCC(Cn2cncn2)C1 (stereo unspecified) | -18.9 |
| CC(C)CCC(=O)N(C)CC(=O)Nc1ccc(Br)cn1 | -8.39 |

| SMILES | cytotoxicity at 10 µM [%] |
| --- | --- |
| CC(C)CC(=O)N(C)CC(=O)Nc1ccc(Br)cn1 | -1.43 |
| O=C(NC1CCN(Cc2cccc3c2OCCO3)CC1)c1cccs1 | -4.71 |
| O=C1CCC2(CCC(NCc3ccsc3)CC2)N1Cc1ccccc1 (stereo unspecified) | 3.79 |
| O=C(CN1CC(c2nc(C3CC3)no2)C1)N1CCOCC1 | -9.76 |
| Cc1noc([C@@H]2C[C@H]3OCC[C@H]3N(CC3CCCC3)C2)n1 | -77.5 |
| CN(C)C[C@H]1OC[C@@H]2CCN(C(=O)c3ccc[nH]3)C[C@@H]21 | 5.41 |
| O=C(NC1CC1)[C@@H]1C[C@@H]2CCN(Cc3ccccc3)C[C@H]2O1 | -68 |
| COCC1CN(Cc2ccc(C)o2)Cc2cn(C)nc21 (stereo unspecified) | -9.2 |
| CCOC1COC2(CCN(Cc3cccc(C#N)c3)CC2)C1 (stereo unspecified) | -2.66 |
| O=C(c1ccncc1F)N1CCc2onc(COc3cccnc3)c2C1 | -70.6 |
| CN1CCn2c(-c3ccccc3)cnc2C12CCN(CC1CC1)CC2 | 5.35 |
| COc1ccc(C[C@H]2CN(C3CCOCC3)CC[C@@H]2OCC2CC2)cc1 | 2.38 |
| COc1ccc(CN2CCc3c(CNC(=O)CC#N)nn(C)c3C2)cc1 | 9.67 |
| CC(=O)N1[C@H](CN(C)C)C[C@@H]2CN(C(=O)c3cccc(F)c3)CC[C@@H]21 | 5.85 |
| COCCN1CCOCC12CCN(C(=O)c1cccnc1)CC2 | -73.1 |
| COCC1CN(Cc2ccncc2)Cc2nn(CC3CC3)cc21 (stereo unspecified) | -73.7 |
| O=C(C1CN(CC2CCOCC2)CC12CCOCC2)N1CCCC1 (stereo unspecified) | 6.65 |
| CN(C)C(=O)CN1C[C@H]2CC[C@@H](C1)N(Cc1c(F)cccc1Cl)C2 | 5.48 |
